Test: Toxicity liver stage against HepG2, at 10uM
Assay type: cell-based
Parameters: test concentration 10 uM, cell line HepG2-A16-CD81EGFP
Conditions: human, HepG2-A16-CD81EGFP cells; read-out: INHIBITION
Summary of the method: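 Uninfected HepG2-A16-CD81EGFP cells, 3 × 10^3 per well, 1536-well, plated on prespotted compound at 10 μM final, parasite-free screening media added to match infected plates; puromycin 10 μM positive, DMSO 0.5% negative; run in parallel with 48 h PbLuc assay at 37 °C, 5% CO2; viability by CellTiter-Glo luminescence, normalized to controls.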

Compound	cytotoxicity at 10 µM [%]
COC(=O)c1cccc(C(=O)N2CCN(c3ccc(OC)cc3)CC2)n1	-7.12
CC(=O)c1cn(CCC(=O)Nc2c3c(nn2C)CSC3)c2ccccc12	-1.93
COC(=O)[C@H](CCSC)NC(=O)Cc1c(C)nn(-c2ccccc2)c1C	-1.65
CC1(C)OCC2(CO1)CN(S(=O)(=O)c1ccc(Cl)s1)C2	-0.295
N#Cc1ccc(S(=O)(=O)Nc2cnn(C3CCOCC3)c2)cc1	-11.3
CN(Cc1cccs1)C1CCC[C@@H]2CN(C(=O)c3cccn3C)C[C@H]12 (stereo not given in full)	22.6
O=C(NCC1CC[C@@]2(CNCCOC2)O1)c1cnccn1 (stereo not given in full)	9.44
COCCNC(=O)[C@]12COC[C@H]1CN(c1cc(OC)ncn1)C2	4.32
CN1CCN(CC2CC2)C(=O)C12CCN(C(=O)c1cnccn1)CC2	7.95
Fc1cccc(N2CCc3ncnc(N4CCOCC4)c3CC2)c1	9.49
CC(=O)c1cn(CCC(=O)N[C@H](C(=O)O)C(C)C)c2ccccc12	8.86
O=c1[nH]c2nc(N3CCSCC3)ncc2c(=O)n1-c1cccc(F)c1	-1.82
O=C(NCc1cccs1)C1CN(C(=O)c2cccs2)CC12CCOCC2 (stereo not given)	-11.5
CC1CCN(C(=O)C(C)n2cc(Br)cn2)CC1 (stereo not given)	11.3
COc1cccc(-c2cc(C(=O)N3N=C(C)CC3(O)C(F)F)[nH]n2)c1 (stereo not given)	8.46
Cc1nn(C)c(C)c1CN(C)CC1(O)CCCN(C)C1 (stereo not given)	6.5
O=C(NCC1CC1)c1nnc2ccc(Cl)cc2n1	0.318
Cc1nn(C)cc1-c1cc(C(=O)NCC(C)(C)c2ccc(F)cc2)n[nH]1	-1.29
Cc1cc(N2CCCC(c3nccnc3N(C)C)C2)ncn1 (stereo not given)	-1.77
Cc1csc2c(C3CCCN(C(=O)CCn4cncn4)C3)nc(C)n12 (stereo not given)	7.96
c1cc(-c2cnc(NC3CC3)nc2[C@@H]2CCCO2)ccn1	8.72
Cc1cnc(-c2nc(O)c3c(n2)CN(C(=O)CC2CCCC2)CC3)cn1	-1.37

Compound	cytotoxicity at 10 µM [%]
Cc1ccc(CNCCN2CCOCC2)o1	-2.62
Cc1ccsc1C(=O)N1CCC2(CC(N(C)c3ccncn3)C2)C1 (stereo not given)	-5.75
O=C(NC1CC1)c1cc(C(F)(F)F)cc(C(=O)NC2CC2)n1	9.97
CC(NC(=O)N1CCC2(C1)OCCO2)c1cccc(Cl)c1 (stereo not given)	-6.88
COc1ccccc1CN(C)C(=O)C[S+]([O-])Cc1cc(C)on1 (stereo not given)	0.788
CCc1ccc(C(C)NCc2nccn2Cc2ccccc2)o1 (stereo not given)	-1.2
CN(Cc1cnn(C)c1)C(=O)CCC(=O)c1ccc2c(c1)OCCO2	-1.14
Cc1nc(COc2ccc(OC(C)C(N)=O)cc2)oc1C (stereo not given)	-1.65
O=C(c1cnc(NCCC2CCCO2)c(Cl)c1)N1CCOCC1 (stereo not given)	7.74
Cc1cc(C(=O)NC2CCN(c3ncccc3C#N)CC2)no1	-7.25
Cc1ccc(C(=O)N(CCC#N)Cc2ccccn2)cc1C	0.665
CN(Cc1ccco1)C(=O)NCc1nnc2n1CCC2	16.9
Cc1cc(N2CCN(C(=O)c3cc(Cl)c[nH]3)CC2)nc(C)n1	-2.43
Cc1ccc(C(=O)N2CCN(CCCSCC#N)CC2)cc1F	-145
Cc1nn(CC(=O)N2CCN(c3cnccn3)CC2)c(C)c1Cl	7.76
CCOC(=O)c1ccc(Nc2ccc(OC)c(N3CCCC3=O)c2)nc1	8.46
COCCOCCNC(=O)N1CCc2c(F)ccc(F)c2C1	-2.23
Cc1cc(C)c2c(c1)C(NC(=O)CSCC(N)=O)CCO2 (stereo not given)	-6.94
Cc1ccc(F)cc1NC(=O)CCn1cncn1	-0.639
CCC(NC(=O)CS(=O)(=O)C1CCCC1)c1cc(F)ccc1F (stereo not given)	0.217
CCc1nc(CC(=O)N2CCC(C(=O)N3CCCCC3)CC2)cs1	4.92
C[S+]([O-])c1nncn1CCCc1ccc(Cl)cc1 (stereo not given)	-8.64

Compound	cytotoxicity at 10 µM [%]
O=C(NCC1(Sc2ccccc2)CC1)c1cc[nH]n1	-5.96
O=C(NCC(CO)Cc1ccc(Cl)cc1)c1ccncc1Cl (stereo not given)	5.21
CCOC1CCCN(C(=O)Nc2cnn(CC(F)F)c2)C1 (stereo not given)	-1.84
COCCn1ccc(NCc2cc3cc(F)ccc3o2)n1	-8.78
CCC(C)C(=O)NCCc1nc(C(F)(F)F)cs1 (stereo not given)	2.08
CC(C)NC(=O)COc1nc(C(C)C)no1	-3.34
Cc1ccccc1S(=O)(=O)NC(=O)CSc1ccc2c(c1)OCCO2	-1.85
Cc1ccc(OCCC(=O)NC2CCc3nc(C)cn3C2)cc1 (stereo not given)	-5.59
CC1CC2(CCN(C(=O)c3c[nH]cn3)CC2)c2ccccc21 (stereo not given)	2.44
Cn1cc2c(n1)C(COCC1CC1)CN(Cc1ccsc1)C2 (stereo not given)	-76.1
O=C(c1ccncc1F)N1CCc2ncnc(N3CCOCC3)c2CC1	-75
Cc1ccc(S(=O)(=O)N2CCC3(CC(C(=O)NC4CCC4)=NO3)C2)cc1 (stereo not given)	-1.77
Cc1ccc(=O)n(CC(=O)N(C)Cc2csc(-c3cccs3)n2)n1	6.23
Nc1ncc(CN2CCC(CCC(=O)NC3CC3)CC2)cn1	11.7
NC(=O)c1cn2cc(-c3ccccc3Cl)n(CC3CC3)c(=O)c2n1	-1.35
Cn1c(CN2CCCC2)nnc1C1CCCN(C(=O)N2CCOCC2)C1 (stereo not given)	-0.193
CC(=O)N[C@@H]1CN(Cc2ccccc2-n2nc(C)cc2C)C[C@H]1C(C)C	4.01
Cn1cc(CN2CCOC(CCNC(=O)c3ccsc3)C2)cn1 (stereo not given)	2.72
COCCCC1CCCN(Cc2c(C)ccc3ncccc23)C1 (stereo not given)	-136
CC[C@@H](CO)NC(=O)c1cccc(CCC(C)(C)O)c1	-3.33
COc1ccc(CN2CCC3(CCCN(C)C3=O)C2)c(OC)c1C (stereo not given)	-0.409
CCCc1ccc(CN2CCN(C(=O)C(C)C)[C@@H]3CS(=O)(=O)C[C@@H]32)o1	5.39

Compound	cytotoxicity at 10 µM [%]
O=C1NCCN(C(=O)CCN2CCCO2)C1c1cccc(F)c1 (stereo not given)	5.47
COc1ccc(Cc2ncc3c(n2)CN(C(=O)CN(C)C)C3)cc1	-1.28
CCc1nccc(CN2CCCC(CNC(=O)c3occc3C)C2)n1 (stereo not given)	2.28
COc1ccc(OC2CCN(C(=O)CCc3n[nH]c(N)n3)CC2)cc1	1.43
O=C(NCCc1cc(=O)[nH]cn1)c1[nH]nc2c1CCCC2	2.22
CCN(Cc1ccncc1)Cc1cn(-c2ccccc2)nn1	-49.8
CCn1ccnc1CN1CCC(Oc2cccc(F)c2)(C(=O)O)CC1	3.67
COCc1cn(C2CCN(Cc3ccc(Cl)s3)CC2)nn1	5.43
CN(C(=O)C1CCCC1)C(c1cccc(F)c1)c1ccccn1 (stereo not given)	6.07
O=C(CS(=O)(=O)Cc1ccccc1)NC1CCCCNC1=O (stereo not given)	-1.46
CC(C)c1nnc2n1CCN(CCC(=O)Nc1sccc1C#N)C2	-25.8
CCc1ccc(S(=O)(=O)Nc2ccc(F)cc2C(=O)O)s1	3.69
CN(Cc1noc(C2CC2)n1)C1CCN(Cc2ccccc2C#N)C1 (stereo not given)	-7.8
COc1ccc(-c2nc(CN3CCc4cncnc4C3)no2)cc1	-3.92
CC(O)CN1CCN(Cc2csc(-c3cnn(C)c3)n2)CC1 (stereo not given)	-4.1
O=C(CN1CCc2c(ncn2C2CC2)C1)NC1CCOCC1	-13.4
CCc1nc(C2CCCN(C(=O)c3ccc4[nH]cnc4c3)C2)no1 (stereo not given)	1.48
COc1c(C2CCCN2C(=O)c2cnccn2)c(C)nn1C (stereo not given)	0.501
c1cnnc(N2CCCC(NCc3ccc(-n4cncn4)cc3)C2)c1 (stereo not given)	-3.14
CC(C)c1nnc2n1CCN(C(=O)c1cccc(OCC(N)=O)c1)C2	-4.38
Cc1nc(C)n(CC2CCCN2Cc2ccccn2)n1 (stereo not given)	-0.186
Cc1nc(CN2CCCC2Cn2cncn2)nc2ccccc12 (stereo not given)	-1.63

Compound	cytotoxicity at 10 µM [%]
CN(Cc1nc2c(cnn2C)c(=O)[nH]1)Cc1ccccc1Cl	-5.82
CC(C)(CNC(=O)NCCOc1cccc(F)c1)C(N)=O	-8.93
Cc1noc(C(C)C)c1C(=O)NCC(c1cccc(F)c1)N(C)C (stereo not given)	-7.46
Cc1ccc(N2CCCC(NCc3ccsc3)C2)nn1 (stereo not given)	-7.42
N#Cc1cccnc1OC1CCNCC1	-8.99
O=C(NCC1CCC2(CCNCC2)CO1)c1ccno1 (stereo not given)	12.5
CCOCC1CN(C(=O)c2ccnnc2)Cc2cnn(CC)c21 (stereo not given)	-77.8
CNC(=O)c1cc(C2CCCNC2)n[nH]1 (stereo not given)	9.03
Cc1cc(C)nc(C2CCCNC2)n1 (stereo not given)	9.85
C1CCN(CCOC2CCNC2)CC1 (stereo not given)	6.32
Cc1cccc(S(=O)(=O)N2CC[C@H]3[C@H]2CCN3c2ncccn2)c1	0.995
O=C([C@H]1C[C@H]2OCC[C@H]2N(Cc2ccccn2)C1)N1CCCCO1	-73.3
Cc1cnc(N2CC[C@@H]3O[C@H](COCc4ccccn4)CC[C@@H]32)nc1	-76.3
O=C1[C@H]2CN(CC3CCOCC3)C[C@H]2CN1c1ccsc1	8.52
COCC(=O)N1CCCC2(COCCN(CCN(C)C)C2)C1 (stereo not given)	8.76
O=C(C1CCCO1)N1CCC2(CC1)COCCN(Cc1ccncc1)C2 (stereo not given)	-81.1
CN(C)CCO[C@@H]1CC[C@H]2[C@H]1OCCN2C(=O)CCc1ccccc1	-6.69
c1cnc(N2CCC3(CCN(CC4CCOCC4)CC3)C2)nc1	1.29
O=C([C@H]1C[C@@H]2[C@@H](C1)OCCN2CC1CC1)N1CCCC1	-2.2
CC(C)N1[C@H](Cn2cncn2)C[C@@H]2CNCC[C@@H]21	1.9
CCN1CC2(CC1=O)CN(Cc1ccco1)CCN(C(=O)N(C)C)C2 (stereo not given)	-6.05
Cc1ccccc1CNC(=O)N1C[C@@H]2C[C@H](C(=O)N(C)C)[C@H](C1)O2	5.44

Reference: ChEMBL document CHEMBL4513216, “Probing the Open Global Health Chemical Diversity Library for Multistage-Active Starting Points for Next-Generation Antimalarials” (ACS Infect Dis, 2020)
